Experimental data as given in PMC12584159 (Clinical and Translational Science, 2025).
Where two headings read alike, the source gives them in different places.

What was measured:
[1] = first‐generation gepants; cited from earlier work
P‐glycoprotein (P‐gp) = details: cited from earlier work
CYP3A4, CYP2D6 = details: human liver microsomes; cited from earlier work
[2] = cited from earlier work
[3] = single 10–60 mg dose; healthy Japanese and White adults; cited from earlier work
[4] = system: organic anion transporting polypeptide (OATP); details: cited from earlier work
[5] = cited from earlier work; remark: listed apart in the source
[6] = Metabolite profiling in plasma, urine and feces; format: in vivo, human; details: for Feces %DE (dose excreted): feces 0–312 h [n = 1], 0–120 h [n = 3], 0–96 h [n = 2]; for Urine %DE (dose excreted): urine 0–24 h
In short: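 After a single oral 50 mg ¹⁴C dose, plasma was pooled by Hamilton AUC scheme and extracted with acetonitrile. Urine (0–24 h) was pooled by sample weight, and fecal homogenates with ≥2% dose were acetonitrile-extracted. Profiling used HPLC with radiometric detection and high-resolution MS. Metabolite % was taken from radiochromatogram peak areas. Individual plasma through 312 h was also assayed for M23 by LC–MS/MS.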

[7] = Mass balance: total radioactivity recovered in urine and feces; format: in vivo, human; details: N = 6, mean ± SD; for Proportion of radioactive dose excreted in urine (total radioactivity): through last specimen collection
In short: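 Healthy men received a single oral 50 mg (~200 μCi) ¹⁴C dose in PEG400/Ora-Sweet solution after a ≥10-h fast. Urine was collected in intervals and all feces during confinement; feces were weighed and homogenized. Pre-dose feces set background. Total radioactivity was measured by combustion/LSC, with BLQ (urine <89 dpm/mL, feces <81 dpm/g) set to zero. Collection continued until discharge criteria or Day 29.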

[8] = simian chronic toxicology studies; ref internal data; cited from earlier work
human CGRP receptor = details: preclinical studies; cited from earlier work
Safety/tolerability = format: in vivo, human; details: single 50 mg dose
In short: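 Safety was monitored in all dosed participants after a single 50 mg oral dose, covering AEs (MedDRA 20.1 or newer), physical exam, 12-lead ECG, vital signs, hematology, coagulation, chemistry and urinalysis. ECG and vitals were taken on Day 1; labs and vitals on Day 2. TEAEs were new or worsening AEs within 30 days of dosing.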

[9] = Plasma pharmacokinetics of atogepant; format: in vivo, human
In short: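 Fasted healthy men received a single oral 50 mg ¹⁴C dose. Blood was sampled pre-dose to 168 h, then every 72 h until discharge criteria or Day 29. Samples were centrifuged at ≥2500 g for 10 min at ~4°C, and plasma was stored at −70°C. K₂EDTA plasma was assayed by validated LC–MS/MS (1–1000 ng/mL), with BLQ set to zero. Noncompartmental analysis used actual times; ratios were taken to plasma total radioactivity.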

[10] = Urinary excretion of atogepant and renal clearance; format: in vivo, human; details: mean ± SD; for Proportion of administered dose excreted in urine as atogepant (parent drug): LC–MS/MS, urine up to 360 h post‐dose
In short: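 Urine was collected pre-dose and over 0–4, 4–8, 8–12, 12–24 h, then 24-h intervals until discharge criteria or study end, and stored at −20°C. Atogepant was measured by validated LC–MS/MS (1–1000 ng/mL), with BLQ set to zero. Radioactivity was measured by combustion/LSC. Ae0–t, CLR and fraction of dose excreted were computed.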

[11] = Phase 3, placebo 1.8%, cited from earlier work
[12] = system: breast cancer resistance protein (BCRP); details: cited from earlier work
[13] = plasma, single oral 50 mg, N = 6, mean ± SD

## O=C(CN1C(=O)C2(CCCC2)NC[C@H]1c1cc(F)cc(F)c1)Nc1ccc2c(c1)C[C@@]1(C2)C(=O)Nc2ncccc21 [MK‐3207]
[1]
  Liver toxicity in clinical trials: liver toxicity concerns

## C[C@@H]1[C@H](c2c(F)ccc(F)c2F)C[C@H](NC(=O)c2cnc3c(c2)C[C@@]2(C3)C(=O)Nc3ncccc32)C(=O)N1CC(F)(F)F [Atogepant]
P‐glycoprotein (P‐gp)
  Substrate of P‐gp: substrate
CYP3A4, CYP2D6
  Enzymes metabolizing atogepant: predominantly metabolized via CYP3A4 with minor involvement of CYP2D6
[2]; clinical DDI study
  Effect of quinidine (strong P‐gp inhibitor) on atogepant exposure: no clinically relevant increase in atogepant exposure
[2]; multiple‐dose rifampin (strong CYP3A4 and P‐gp inducer)
  Effect of co‐administration on atogepant exposure: significantly decreased atogepant exposure
[2]; single‐dose rifampin (OATP inhibitor), healthy participants
  Effect of co‐administration on atogepant exposure: significantly increased atogepant exposure
[3]
  CLR (renal clearance): 0.9 to 1.5 L/h
[4]
  Substrate of OATP: substrate
[5]
  Accumulation with daily dosing: does not accumulate with daily dosing
  Bioavailability, tablet vs. PEG solution dosing: higher with tablet vs. PEG solution dosing
[6]; comparison of this study to in vivo rat and monkey studies
  Disproportionate human metabolites: no disproportionate human metabolites
[6]; mean ± SD, ND = not detected or < 1% of dose or AUC0–t, listed as Parent
  Feces %DE (dose excreted): 42.2 ± 4.2%
[6]; mean ± SD, ND = not detected or < 1% of dose or AUC0–t, listed as parent drug
  Feces %DE (dose excreted): 42%
[6]; human, feces, oral, 50 mg, Share of fecal radioactivity recovery, unabsorbed drug, biliary excretion, and/or intestinal secretion
  dose excreted: ~52%
[6]; pooled plasma 0–36 h (0–24 h for one participant), HPLC‐RAD, N = 6, mean ± SD, ND = not detected or < 1% of dose or AUC0–t
  Plasma %AUC0–t (percent of radioactive exposure): 84.7 ± 9.2%
[6]; N = 6, mean ± SD, ND = not detected or < 1% of dose or AUC0–t
  Urine %DE (dose excreted): 5%
[6]; N = 6, mean ± SD, ND = not detected or < 1% of dose or AUC0–t, listed as Parent
  Urine %DE (dose excreted): 5.21 ± 1.69%
[7]; through last specimen collection (336 h, 14 days)
  Proportion of radioactive dose excreted in feces (total radioactivity): 81%
[7]
  Proportion of radioactive dose excreted in urine (total radioactivity): 8%
[7]; listed as atogepant
  Proportion of radioactive dose excreted in urine (total radioactivity): ~ 8%
[8]
  No‐observed‐adverse‐effect level: 300 mg/kg
Human CGRP receptor
  Affinity, potency and selectivity for the receptor: high affinity, potency, and selectivity
Safety/tolerability; healthy males N = 6
  Tolerability: well‐tolerated
Safety/tolerability; healthy participants N = 6
  ALT or AST elevations: no ALT or AST elevations observed
[9]; LOQ 1 ng/mL
  Time after dosing up to which atogepant plasma concentrations were measurable: up to 120 h
[9]; male, human, plasma, po, 50 mg
  AUC(0-inf): 2220 ± 966 ng·h/mL
  AUC(0-t): 2180 ± 960 ng·h/mL
  Cmax: 367 ± 189 ng/mL
  half-life: 18.5 ± 11.9 h
[9]; [13]
  AUC0–t, atogepant/total radioactivity ratio: 0.776 ± 0.167
  AUC0–∞, atogepant/total radioactivity ratio: 0.728 ± 0.172
  C max, atogepant/total radioactivity ratio: 0.997 ± 0.286
[9]; plasma, single oral 50 mg, N = 6, mean ± SD, listed as atogepant
  AUC0–∞, atogepant/total radioactivity ratio: ~ 0.75
[9]; plasma, single oral 50 mg, N = 6, median (range)
  T max, atogepant: 1 (0.98–2.98) hours
[10]; N = 6
  Proportion of administered dose excreted in urine as atogepant (parent drug): 4.84% ± 1.63%
  Urine excretion, atogepant/total radioactivity ratio: 0.605 ± 0.109
[10]; N = 6, listed as atogepant
  Proportion of administered dose excreted in urine as atogepant (parent drug): Approximately 5%
[10]; single oral 50 mg, N = 6
  CLR (renal clearance), atogepant: 1.18 ± 0.33 L/h
[10]; up to 360 h post‐dose
  Urine Ae0–t (total urine atogepant excretion): 2.42 ± 0.82 mg
[11]; atogepant 10 mg/day
  Proportion of patients with ALT and AST elevations ≥ 3× upper limit of normal: 0.9%
[11]; atogepant 30 mg/day
  Proportion of patients with ALT and AST elevations ≥ 3× upper limit of normal: 0.9%
[11]; atogepant 60 mg/day
  Proportion of patients with ALT and AST elevations ≥ 3× upper limit of normal: 0.4%
[12]
  Substrate of BCRP: substrate

## O=C(N[C@@H]1CC[C@@H](c2cccc(F)c2F)CN(CC(F)(F)F)C1=O)N1CCC(n2c(=O)[nH]c3ncccc32)CC1 [telcagepant]
[1]
  Liver toxicity in clinical trials: liver toxicity concerns
